pIC50: −log10 of the molar value.
Experiments:
[1] = biological target: Inosine-5'-monophosphate dehydrogenase 2 (Homo sapiens, UniProt P12268); experiment: Inhibition of human IMPDH2
CCRF-CEM = experiment: Inhibition of CEM cell proliferation; assay type: functional, cell-based; settings: Homo sapiens
Outline: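 Human CEM T-lymphoblasts grown in RPMI 1640 with 10% heat-inactivated FBS and penicillin/streptomycin. Seeded at 3000 cells/well with 0.5% DMSO; compounds tested in triplicate from 10 µM top concentration in 3-fold dilutions.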

PBMC = experiment: Inhibition of T cell proliferation in PBMC cells; assay type: functional, cell-based; settings: Homo sapiens
Outline: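 Human PBMCs isolated from heparinized whole blood by density gradient and plated at 5 × 10^4 cells/well in RPMI 1640 with 10% FBS. Stimulated with anti-CD3 OKT3 (200 ng/mL) plus soluble anti-CD28 (1 µg/mL). Compounds tested in triplicate from 3.3 µM in 3-fold dilutions with 0.5% DMSO for 72 h.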

For `CC(C)(NC(=O)c1cc2[nH]c3ccccc3c(=O)c2cc1F)c1ccc(N2CCOCC2)nc1`, the pIC50 [1] was 7.70, the pIC50 (CCRF-CEM) was 6.18 and the pIC50 (PBMC) was 6.68.

Work on `Cc1ccc(C(C)(C)NC(=O)c2cc3[nH]c4ccccc4c(=O)c3cc2F)cn1` yielded a pIC50 [1] of 7.64, a pIC50 (CCRF-CEM) of 6.12 and a pIC50 (PBMC) of 6.57.

For `COc1cc(C(C)(C)NC(=O)c2cc3[nH]c4ccccc4c(=O)c3cc2F)cnc1N1CCOCC1`, the pIC50 [1] was 7.70, the pIC50 (CCRF-CEM) was 6.09 and the pIC50 (PBMC) was 6.49.

Work on `CN(C)c1cc(C(C)(C)NC(=O)c2cc3[nH]c4ccccc4c(=O)c3cc2F)ccn1` yielded a pIC50 [1] of 7.85, a pIC50 (CCRF-CEM) of 6.19 and a pIC50 (PBMC) of 6.66.

For `CC(C)(NC(=O)c1cc2[nH]c3ccccc3c(=O)c2cc1F)c1cccnc1`, the pIC50 [1] was 7.96, the pIC50 (CCRF-CEM) was 6.38 and the pIC50 (PBMC) was 6.85.

With `CC(C)(NC(=O)c1ccc2c(=O)c3ccccc3[nH]c2c1)c1cccnc1` the pIC50 [1] was 7.38, the pIC50 (CCRF-CEM) was 5.66 and the pIC50 (PBMC) was 6.23.

`CC(C)(NC(=O)c1ccc2c(=O)c3ccccc3[nH]c2c1)c1ccccc1` was tested, and the pIC50 [1] was 7.72 and the pIC50 (PBMC) was 6.14.

With `C[C@@H](NC(=O)c1ccc2c(=O)c3ccccc3[nH]c2c1)c1ccccc1` the pIC50 [1] was 7.02.

`CN(C)CCOc1ccc(C(C)(C)NC(=O)c2cc3[nH]c4ccccc4c(=O)c3cc2F)cc1` showed a pIC50 [1] of 7.70, a pIC50 (CCRF-CEM) of 6.25 and a pIC50 (PBMC) of 6.68.

`CN(C)S(=O)(=O)c1ccc(C(C)(C)NC(=O)c2cc3[nH]c4ccccc4c(=O)c3cc2F)cc1` was tested, and the pIC50 [1] was 8.00, the pIC50 (CCRF-CEM) was 6.18 and the pIC50 (PBMC) was 6.70.

Compound `CC(C)(NC(=O)c1cc2[nH]c3ccccc3c(=O)c2cc1F)c1cccc(S(C)(=O)=O)c1` has a pIC50 [1] of 7.92, a pIC50 (CCRF-CEM) of 6.24 and a pIC50 (PBMC) of 6.55.

`O=C(NCc1ccccc1)c1ccc2c(=O)c3ccccc3[nH]c2c1` was tested, and the pIC50 [1] was 5.66.

Compound `Cc1cc(C(C)(C)NC(=O)c2cc3[nH]c4ccccc4c(=O)c3cc2F)cnc1N1CCOCC1` has a pIC50 [1] of 7.96, a pIC50 (CCRF-CEM) of 6.06 and a pIC50 (PBMC) of 6.57.
